Values after ≈ are worked out from the molar mass of the structure shown. A value given as a limit tells only on which side of the number the result lay.

Holding throughout (type): functional
The subject of one assay is Trichophyton rubrum. Kind of assay: Antifungal activity against Trichophyton rubrum assessed as growth inhibition by serial dilution method. A digest of the protocol:
(§1)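 Compounds were dissolved in DMSO and diluted in growth medium. Incubation was at 28 °C. MIC was the lowest concentration with turbidity at the 80% inhibition threshold relative to the drug-free growth control.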

The subject of another assay is Nannizzia gypsea. Kind of assay: Antifungal activity against Microsporum gypseum assessed as growth inhibition by serial dilution method. The method in brief: as §1
The test system of the next assay is Cryptococcus neoformans. Briefly: Antifungal activity against Cryptococcus neoformans assessed as growth inhibition after 72 hrs by serial dilution method. A digest of the protocol:
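Compounds were taken up in DMSO and diluted in growth medium. Incubation was at 35 °C with MIC read at 72 h. MIC was the lowest concentration at which turbidity reached the 80% inhibition cutoff against the untreated growth control.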

A further assay concerns Candida albicans. Briefly: Antifungal activity against Candida albicans assessed as growth inhibition after 24 hrs by serial dilution method. A digest of the protocol:
(§2)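 Candida strains were ATCC or clinical isolates. Compounds were dissolved in DMSO and serially diluted in growth medium. Plates were incubated at 35 °C and read at 24 h. MIC was the lowest concentration giving turbidity at […]80% inhibition relative to the growth control.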

The next assay has as its system Candida parapsilosis. Kind of assay: Antifungal activity against Candida parapsilosis assessed as growth inhibition after 24 hrs by serial dilution method. The conditions noted are these: Lodderomyces parapsilosis. The method in brief: as §2
The test system of another assay is Nakaseomyces glabratus. Briefly: Antifungal activity against Candida glabrata assessed as growth inhibition after 24 hrs by serial dilution method. A digest of the protocol:
as §2

The test system of a further assay is Aspergillus fumigatus. Kind of assay: Antifungal activity against Aspergillus fumigatus assessed as growth inhibition after 7 days by serial dilution method. The conditions noted are these: 168 h.

In the case of `CCc1cn(C2CCN(CC(O)(Cn3cncn3)c3ccc(F)cc3F)CC2)nn1` (stereo unspecified), the MIC80 was 1 µg/mL (≈ 2.4 µM) in the assay on Trichophyton rubrum; 8 µg/mL (≈ 19.2 µM) in the assay on Nannizzia gypsea; 1 µg/mL (≈ 2.4 µM) in the assay on Cryptococcus neoformans; 0.125 µg/mL (≈ 0.299 µM) in the assay with Candida albicans; 1 µg/mL (≈ 2.4 µM) with Candida parapsilosis; 0.5 µg/mL (≈ 1.2 µM) in the assay with Nakaseomyces glabratus. In addition, in the assay with Aspergillus fumigatus, the MIC80 turned out to be 64 µg/mL (≈ 153 µM).

Consider `CCCc1cn(C2CCN(CC(O)(Cn3cncn3)c3ccc(F)cc3F)CC2)nn1` (stereo unspecified), for which the MIC80 in the assay with Trichophyton rubrum stood at 1 µg/mL (≈ 2.32 µM); with Nannizzia gypsea, 4 µg/mL (≈ 9.27 µM); with Cryptococcus neoformans, 0.5 µg/mL (≈ 1.16 µM); in the assay with Candida albicans it was 0.125 µg/mL (≈ 0.29 µM); in the assay on Candida parapsilosis it was 1 µg/mL (≈ 2.32 µM); in the assay with Nakaseomyces glabratus it was 0.25 µg/mL (≈ 0.579 µM). Besides, the MIC80 in the assay on Aspergillus fumigatus is 16 µg/mL (≈ 37.1 µM).

Consider `OC(CN1CCC(n2cc(C3CC3)nn2)CC1)(Cn1cncn1)c1ccc(F)cc1F` (stereo unspecified), for which the MIC80 came out at 2 µg/mL (≈ 4.66 µM) with Trichophyton rubrum; 8 µg/mL (≈ 18.6 µM) in the assay with Nannizzia gypsea; 1 µg/mL (≈ 2.33 µM) with Cryptococcus neoformans; 0.125 µg/mL (≈ 0.291 µM) with Candida albicans; 1 µg/mL (≈ 2.33 µM) in the assay with Candida parapsilosis; 0.25 µg/mL (≈ 0.582 µM) with Nakaseomyces glabratus. Also, the MIC80 in the assay on Aspergillus fumigatus stood at 64 µg/mL (≈ 149 µM).

Turning to `OC(CN1CCC(n2cc(C3CCCC3)nn2)CC1)(Cn1cncn1)c1ccc(F)cc1F` (stereo unspecified), the MIC80 was 16 µg/mL (≈ 35 µM) in the assay with Trichophyton rubrum; 64 µg/mL (≈ 140 µM) in the assay with Nannizzia gypsea; 8 µg/mL (≈ 17.5 µM) in the assay with Cryptococcus neoformans; 0.5 µg/mL (≈ 1.09 µM) in the assay with Candida albicans; 8 µg/mL (≈ 17.5 µM) in the assay with Candida parapsilosis; 4 µg/mL (≈ 8.74 µM) with Nakaseomyces glabratus. The MIC80 in the assay on Aspergillus fumigatus was more than 64 µg/mL.

As to `COCc1cn(C2CCN(CC(O)(Cn3cncn3)c3ccc(F)cc3F)CC2)nn1` (stereo unspecified), the MIC80 with Trichophyton rubrum is 0.5 µg/mL (≈ 1.15 µM); in the assay with Nannizzia gypsea, 2 µg/mL (≈ 4.61 µM); in the assay on Cryptococcus neoformans it was 0.25 µg/mL (≈ 0.577 µM); in the assay with Candida albicans, 0.125 µg/mL (≈ 0.288 µM); in the assay on Candida parapsilosis, 0.5 µg/mL (≈ 1.15 µM); in the assay with Nakaseomyces glabratus, 0.25 µg/mL (≈ 0.577 µM). Moreover, the MIC80 in the assay with Aspergillus fumigatus worked out at 16 µg/mL (≈ 36.9 µM).

With `OCc1cn(C2CCN(CC(O)(Cn3cncn3)c3ccc(F)cc3F)CC2)nn1` (stereo unspecified), the MIC80 in the assay on Trichophyton rubrum is more than 64 µg/mL; in the assay with Nannizzia gypsea it was more than 64 µg/mL; in the assay on Cryptococcus neoformans, 64 µg/mL (≈ 153 µM); in the assay with Candida albicans, 8 µg/mL (≈ 19.1 µM); in the assay on Candida parapsilosis, more than 64 µg/mL; in the assay with Nakaseomyces glabratus, 32 µg/mL (≈ 76.3 µM). The MIC80 with Aspergillus fumigatus was more than 64 µg/mL.

Regarding `CC(O)c1cn(C2CCN(CC(O)(Cn3cncn3)c3ccc(F)cc3F)CC2)nn1` (stereo unspecified), the MIC80 is more than 64 µg/mL in the assay on Trichophyton rubrum; more than 64 µg/mL with Nannizzia gypsea; 64 µg/mL (≈ 148 µM) in the assay on Cryptococcus neoformans; 8 µg/mL (≈ 18.5 µM) in the assay with Candida albicans; more than 64 µg/mL in the assay with Candida parapsilosis; 16 µg/mL (≈ 36.9 µM) in the assay with Nakaseomyces glabratus. Besides, the MIC80 in the assay with Aspergillus fumigatus is more than 64 µg/mL.

On to `OCCc1cn(C2CCN(CC(O)(Cn3cncn3)c3ccc(F)cc3F)CC2)nn1` (stereo unspecified), for which the MIC80 in the assay with Trichophyton rubrum was more than 64 µg/mL; in the assay on Nannizzia gypsea, more than 64 µg/mL; in the assay with Cryptococcus neoformans it was more than 64 µg/mL; in the assay on Candida albicans, 4 µg/mL (≈ 9.23 µM); in the assay on Candida parapsilosis, more than 64 µg/mL; with Nakaseomyces glabratus it was 16 µg/mL (≈ 36.9 µM). Besides, the MIC80 with Aspergillus fumigatus is more than 64 µg/mL.

For `OCCCc1cn(C2CCN(CC(O)(Cn3cncn3)c3ccc(F)cc3F)CC2)nn1` (stereo unspecified), the MIC80 is more than 64 µg/mL in the assay on Trichophyton rubrum; more than 64 µg/mL with Nannizzia gypsea; more than 64 µg/mL with Cryptococcus neoformans; 8 µg/mL (≈ 17.9 µM) with Candida albicans; more than 64 µg/mL in the assay on Candida parapsilosis; 16 µg/mL (≈ 35.8 µM) in the assay with Nakaseomyces glabratus. Besides, in the assay on Aspergillus fumigatus, the MIC80 is more than 64 µg/mL.

Regarding `OCCCCc1cn(C2CCN(CC(O)(Cn3cncn3)c3ccc(F)cc3F)CC2)nn1` (stereo unspecified), the MIC80 was 64 µg/mL (≈ 139 µM) in the assay on Trichophyton rubrum; more than 64 µg/mL in the assay with Nannizzia gypsea; 32 µg/mL (≈ 69.3 µM) with Cryptococcus neoformans; 4 µg/mL (≈ 8.67 µM) with Candida albicans; 32 µg/mL (≈ 69.3 µM) with Candida parapsilosis; 8 µg/mL (≈ 17.3 µM) in the assay with Nakaseomyces glabratus. In addition, the MIC80 with Aspergillus fumigatus was more than 64 µg/mL.

Regarding `OC(c1ccccc1)c1cn(C2CCN(CC(O)(Cn3cncn3)c3ccc(F)cc3F)CC2)nn1` (stereo unspecified), the MIC80 with Trichophyton rubrum is 32 µg/mL (≈ 64.6 µM); with Nannizzia gypsea it was more than 64 µg/mL; in the assay with Cryptococcus neoformans, 32 µg/mL (≈ 64.6 µM); in the assay on Candida albicans, 2 µg/mL (≈ 4.04 µM); in the assay on Candida parapsilosis it was 8 µg/mL (≈ 16.1 µM); in the assay with Nakaseomyces glabratus, 8 µg/mL (≈ 16.1 µM). In addition, the MIC80 with Aspergillus fumigatus is 16 µg/mL (≈ 32.3 µM).

On to `OC(CN1CCC(n2cc(Cc3ccccc3)nn2)CC1)(Cn1cncn1)c1ccc(F)cc1F` (stereo unspecified), for which the MIC80 in the assay with Trichophyton rubrum is 1 µg/mL (≈ 2.09 µM); in the assay with Nannizzia gypsea, 4 µg/mL (≈ 8.34 µM); in the assay with Cryptococcus neoformans, 0.5 µg/mL (≈ 1.04 µM); in the assay with Candida albicans, 0.125 µg/mL (≈ 0.261 µM); in the assay with Candida parapsilosis, 1 µg/mL (≈ 2.09 µM); with Nakaseomyces glabratus it was 1 µg/mL (≈ 2.09 µM). Moreover, the MIC80 with Aspergillus fumigatus is 32 µg/mL (≈ 66.7 µM).

As for `COC(=O)CCCc1cn(C2CCN(CC(O)(Cn3cncn3)c3ccc(F)cc3F)CC2)nn1` (stereo unspecified), the MIC80 with Trichophyton rubrum stood at 4 µg/mL (≈ 8.17 µM); with Nannizzia gypsea, 8 µg/mL (≈ 16.3 µM); in the assay with Cryptococcus neoformans, 4 µg/mL (≈ 8.17 µM); in the assay with Candida albicans, 0.25 µg/mL (≈ 0.511 µM); with Candida parapsilosis, 4 µg/mL (≈ 8.17 µM); in the assay on Nakaseomyces glabratus, 2 µg/mL (≈ 4.09 µM). Moreover, the MIC80 in the assay on Aspergillus fumigatus worked out at 64 µg/mL (≈ 131 µM).

One may read the MIC80 as an inhibitory concentration at the 80% level, which refers to growth in some studies and to a panel of isolates in others.

(Values after ChEMBL document CHEMBL3286105, “Design, synthesis and antifungal activity of novel triazole derivatives containing substituted 1,2,3-triazole-piperdine side chains” (2014).)
